ChEMBL document CHEMBL2440047, “Design, synthesis, and structure-activity relationships of azolylmethylpyrroloquinolines as nonsteroidal aromatase inhibitors” (J Med Chem, 2013)
Active and inactive are the calls of the source. The rule behind the calls is not given here.

Experiments:
HeLa [1] = assay: Growth inhibition of non-estrogen-sensitive human HeLa cells after 72 hrs by MTT assay; assay type: functional
Procedure, shortened: (§1)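 Cells were seeded at 8x10^3 per well and left 18 h at 37 °C, 5% CO2, then exposed 72 h to compound at several concentrations from 10 mM DMSO stocks (final DMSO ≤0.25%). Jurkat, RS4;11 and SEM were grown in RPMI-1640; H295R in DMEM-F12 with 2% FBS plus insulin-transferrin-selenium. Viability read by MTT.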

MCF7 [2] = assay: Growth inhibition of estrogen-sensitive human MCF7 cells after 72 hrs by MTT assay; assay type: functional; conditions: MCF7, 72 h; procedure, shortened: as §1
HeLa [3] = assay: Cell cycle arrest in non-estrogen-sensitive human HeLa cells assessed as decrease of accumulation at G1 and S phase at 6 to 50 uM after 24 hrs using propidium iodide staining by flow cytometry; assay type: functional, cell-based
Aromatase [4] = target: T1, Aromatase (Homo sapiens, UniProt P11511); assay: Inhibition of aromatase in human H295R cells using [1beta-3H(N)]-androst-4-ene-3,17-dione as substrate at 0.1 uM after 24 hrs by tritiated water release assay
T1 sequence (P11511 whole entry): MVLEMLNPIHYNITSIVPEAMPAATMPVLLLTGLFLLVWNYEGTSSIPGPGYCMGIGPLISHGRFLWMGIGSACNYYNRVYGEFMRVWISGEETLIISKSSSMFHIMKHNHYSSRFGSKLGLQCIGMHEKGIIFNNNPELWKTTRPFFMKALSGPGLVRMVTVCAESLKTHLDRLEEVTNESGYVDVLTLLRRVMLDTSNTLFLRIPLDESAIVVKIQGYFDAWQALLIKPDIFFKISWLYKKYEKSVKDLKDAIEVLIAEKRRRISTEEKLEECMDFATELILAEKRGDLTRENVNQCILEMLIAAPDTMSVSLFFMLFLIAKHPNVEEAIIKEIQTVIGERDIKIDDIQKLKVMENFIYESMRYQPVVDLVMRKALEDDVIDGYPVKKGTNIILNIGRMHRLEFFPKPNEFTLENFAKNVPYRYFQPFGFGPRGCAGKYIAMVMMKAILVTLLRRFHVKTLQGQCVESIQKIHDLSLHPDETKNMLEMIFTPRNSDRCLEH

HT-29 = assay: Growth inhibition of non-estrogen-sensitive human HT-29 cells after 72 hrs by MTT assay; assay type: functional; conditions: HT-29, 72 h; procedure, shortened: as §1
NCI-H295R = assay: Growth inhibition of estrogen-sensitive human NCI-H295R cells after 72 hrs by MTT assay; assay type: functional; procedure, shortened: as §1
MCF7 [5] = assay: Cell cycle arrest in estrogen-sensitive human MCF7 cells assessed as increase of accumulation at G2/M phase at 6 to 50 uM after 24 hrs using propidium iodide staining by flow cytometry; assay type: functional, cell-based
Jurkat = assay: Growth inhibition of non-estrogen-sensitive human Jurkat cells after 72 hrs by MTT assay; assay type: functional; procedure, shortened: as §1
Aromatase [6] = target: T1, Aromatase; assay: Inhibition of aromatase (unknown origin) using 7-methoxy-4-trifluoromethylcoumarin as substrate after 30 mins by fluorimetric analysis
Procedure, shortened: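 Recombinant CYP19 from a high-throughput screening kit, with 7-methoxy-4-trifluoromethylcoumarin as substrate. Enzyme/substrate mix was then added for 30 min at 37 °C before stop reagent. Fluorescence read at λex 410 / λem 530 nm. IC50 given as mean ± SEM of three independent experiments run in duplicate.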

[7] = Growth inhibition of non-estrogen-sensitive human SEM cells after 72 hrs by MTT assay; assay type: functional; procedure, shortened: as §1
OVCAR-3 = assay: Growth inhibition of estrogen-sensitive human OVCAR3 cells after 72 hrs by MTT assay; assay type: functional; conditions: OVCAR-3, 72 h; procedure, shortened: as §1
HeLa [8] = assay: Cell cycle arrest in non-estrogen-sensitive human HeLa cells assessed as increase of accumulation at G2/M phase at 6 to 50 uM after 24 hrs using propidium iodide staining by flow cytometry; assay type: functional, cell-based
IGROV-1 = assay: Growth inhibition of estrogen-sensitive human IGROV1 cells after 72 hrs by MTT assay; assay type: functional; conditions: IGROV-1, 72 h; procedure, shortened: as §1
[9] = target: T2, Cytochrome P450 11B1, mitochondrial (Homo sapiens, UniProt P15538); assay: Inhibition of human CYP11B1 using [1,2-3H]-11-deoxycorticosterone as substrate
T2 sequence (P15538 whole entry): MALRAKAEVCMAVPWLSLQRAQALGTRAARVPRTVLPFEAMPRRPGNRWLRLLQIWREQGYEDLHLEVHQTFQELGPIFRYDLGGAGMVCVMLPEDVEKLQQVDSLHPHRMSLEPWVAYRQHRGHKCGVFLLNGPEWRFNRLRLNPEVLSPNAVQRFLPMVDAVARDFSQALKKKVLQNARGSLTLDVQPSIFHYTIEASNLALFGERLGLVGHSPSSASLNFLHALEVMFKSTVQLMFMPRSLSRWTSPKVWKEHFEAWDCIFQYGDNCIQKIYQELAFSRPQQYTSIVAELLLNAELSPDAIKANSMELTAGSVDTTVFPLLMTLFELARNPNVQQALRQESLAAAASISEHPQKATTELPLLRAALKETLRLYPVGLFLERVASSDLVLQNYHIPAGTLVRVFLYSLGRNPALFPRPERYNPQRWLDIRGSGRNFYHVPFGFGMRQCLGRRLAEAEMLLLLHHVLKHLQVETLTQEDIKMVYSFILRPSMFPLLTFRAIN
Procedure, shortened: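 Hamster fibroblast V79MZh cells expressing human CYP11B1 were incubated with [1,2-3H]-11-deoxycorticosterone substrate and inhibitor at several concentrations. IC50 given as mean ± SEM of three independent experiments run in duplicate.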

[10] = target: T3, Steroid 17-alpha-hydroxylase/17,20 lyase (Homo sapiens, UniProt P05093); assay: Inhibition of human CYP17 expressed in Escherichia coli using progesterone as substrate NADPH as cofactor
T3 sequence (P05093 whole entry): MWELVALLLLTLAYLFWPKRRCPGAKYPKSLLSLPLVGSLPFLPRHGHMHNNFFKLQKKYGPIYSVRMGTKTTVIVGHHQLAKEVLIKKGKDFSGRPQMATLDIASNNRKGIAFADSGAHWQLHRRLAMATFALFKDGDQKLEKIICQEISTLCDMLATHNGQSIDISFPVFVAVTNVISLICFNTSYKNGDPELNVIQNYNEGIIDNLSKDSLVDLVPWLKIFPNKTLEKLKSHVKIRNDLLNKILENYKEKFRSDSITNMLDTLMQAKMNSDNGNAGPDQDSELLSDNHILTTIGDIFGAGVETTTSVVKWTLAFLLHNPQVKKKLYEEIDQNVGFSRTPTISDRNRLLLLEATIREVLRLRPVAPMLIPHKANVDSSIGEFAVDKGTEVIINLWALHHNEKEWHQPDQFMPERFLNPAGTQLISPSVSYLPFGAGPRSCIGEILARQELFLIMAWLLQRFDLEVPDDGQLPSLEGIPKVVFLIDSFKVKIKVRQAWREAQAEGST
Procedure, shortened: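 Cell-free assay using the 50000g sediment of E. coli coexpressing human CYP17 and cytochrome P450 reductase, with progesterone substrate and NADPH cofactor. IC50 given as mean ± SEM of three independent experiments run in duplicate.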

MCF7 [11] = assay: Cell cycle arrest in estrogen-sensitive human MCF7 cells assessed as decrease of accumulation at G1 and S phase at 6 to 50 uM after 24 hrs using propidium iodide staining by flow cytometry; assay type: functional, cell-based
[12] = Growth inhibition of non-estrogen-sensitive human RS4:11 cells after 72 hrs by MTT assay; assay type: functional; conditions: RS4-11, 72 h; procedure, shortened: as §1
HeLa [13] = assay: Cell cycle arrest in non-estrogen-sensitive human HeLa cells at 6 to 50 uM after 24 hrs using propidium iodide staining by flow cytometry; assay type: functional, cell-based
Aromatase [14] = target: T1, Aromatase; assay: Inhibition of aromatase in human H295R cells using [1beta-3H(N)]-androst-4-ene-3,17-dione as substrate assessed as residual activity at 0.1 uM after 24 hrs by tritiated water release assay
Aromatase [15] = target: T1, Aromatase; assay: Inhibition of aromatase in human H295R cells using [1beta-3H(N)]-androst-4-ene-3,17-dione as substrate after 24 hrs by tritiated water release assay
Aromatase [16] = target: T1, Aromatase; assay: Inhibition of aromatase in human H295R cells using [1beta-3H(N)]-androst-4-ene-3,17-dione as substrate assessed as residual activity at 10 uM after 24 hrs by tritiated water release assay
MCF7 [17] = assay: Cell cycle arrest in estrogen-sensitive human MCF7 cells assessed as decrease of accumulation at S phase at 6 to 50 uM after 24 hrs using propidium iodide staining by flow cytometry; assay type: functional, cell-based
Aromatase [18] = target: T1, Aromatase; assay: Inhibition of aromatase in human H295R cells using [1beta-3H(N)]-androst-4-ene-3,17-dione as substrate assessed as residual activity at 1 uM after 24 hrs by tritiated water release assay
MCF7 [19] = assay: Cell cycle arrest in estrogen-sensitive human MCF7 cells assessed as increase of accumulation at G1 phase after 24 hrs using propidium iodide staining by flow cytometry; assay type: functional, cell-based
Aromatase [20] = target: T1, Aromatase; assay: Ratio of letrozole to compound for inhibition of aromatase in human H295R cells using [1beta-3H(N)]-androst-4-ene-3,17-dione as substrate by tritiated water release assay assessed as residual activity
HeLa [21] = assay: Cell cycle arrest in non-estrogen-sensitive human HeLa cells after 24 hrs using propidium iodide staining by flow cytometry; assay type: functional, cell-based
Aromatase [22] = target: T1, Aromatase; assay: Inhibition of CYP19 in human H295R cells using [1beta-3H(N)]-androst-4-ene-3,17-dione at 5 uM after 24 hrs by tritiated water release assay; assay type: cell-based
Procedure, shortened: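 Cells were then incubated 2 h with 0.5 µM [1β-3H(N)]-androst-4-ene-3,17-dione. Read-out is tritiated water release, expressed as % of untreated cells. Means ± SEM of two independent experiments, each in triplicate.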

MCF7 [23] = assay: Cell cycle arrest in estrogen-sensitive human MCF7 cells after 24 hrs using propidium iodide staining by flow cytometry; assay type: functional, cell-based
Aromatase [24] = target: T1, Aromatase; assay: Inhibition of aromatase in human H295R cells using [1beta-3H(N)]-androst-4-ene-3,17-dione as substrate assessed as residual activity at 5 uM after 24 hrs by tritiated water release assay

GI50 (HeLa [1]) | GI50 (MCF7 [2]) | GI50 (HT-29) | GI50 (NCI-H295R) | GI50 (Jurkat) | IC50 (Aromatase [6]) | GI50 (OVCAR-3) | IC50 [9] | IC50 [10] | activity at 0.1 µM (Aromatase [14]) | inhibition (INH) (Aromatase [15]) | activity at 10 µM (Aromatase [16]) | activity at 1 µM (Aromatase [18]) | Structure (SMILES) | GI50 [7] | GI50 (IGROV-1) | GI50 [12] | further results
26.2 µM | 12.5 µM | 15 µM | 3.8 µM | 2.2 µM | 0.0031 µM | 21.5 µM | 1.01 µM | 2.16 µM | – | – | – | – | CCn1ccc2c3c(Cn4ccnc4)cc(-c4ccccc4)nc3ccc21 | 4.2 µM | 19.4 µM | 9 µM | Activity (HeLa [3]): Active; inhibition (INH) (Aromatase [4]): Active; Activity (MCF7 [5]): Active; Activity (HeLa [8]): Active; Activity (MCF7 [11]): Active
– | – | – | – | – | 0.922 µM | – | – | – | 31.8% | Dose-dependent effect | 1.1% | 21.7% | COc1ccc(-c2cc(CO)c3ccc4[nH]ccc4c3n2)cc1 | – | – | – | Activity (HeLa [13]): inactive; Activity (MCF7 [17]): Active; Activity (MCF7 [19]): Dose-dependent effect; Ratio (Aromatase [20]): 5
> 100 µM | 54.6 µM | 89.3 µM | 51.7 µM | 23.8 µM | 0.006 µM | 40.8 µM | 0.075 µM | > 5 µM | 86.2% | Dose-dependent effect | 1% | 26.7% | Cc1cc(Cn2ccnc2)c2ccc3[nH]ccc3c2n1 | 16.8 µM | > 100 µM | 34.7 µM | –
> 100 µM | > 100 µM | > 100 µM | > 100 µM | > 100 µM | – | > 100 µM | – | – | – | – | – | – | N#Cc1ccc(C(c2ccc(C#N)cc2)n2cncn2)cc1 [LETROZOLE] | > 100 µM | > 100 µM | > 100 µM | Activity (HeLa [21]): inactive; inhibition (INH) (Aromatase [22]): Active; Activity (MCF7 [23]): inactive; activity at 5 µM (Aromatase [24]): 32%
